Measurements reported in ChEMBL document CHEMBL1135044, “Studies on the side-chain hydroxylation of ifosfamide and its bromo analogue” (Bioorg Med Chem Lett, 2002).

Legend:
Mus musculus [1] = organism: Mus musculus; assay: Maximum tolerated dose against L1210 leukemia in mice; type: functional
Summary of the method: (§1)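 Sub-acute toxicity was tested in healthy, non-tumour-bearing CD2F1 females (12–16 weeks, 25–27 g), given a single ip injection or oral gavage and observed for 45 days. Mortality was pooled from 3–6 experiments, usually 4–7 dose levels, with ≥5 mice per group. Litchfield–Wilcoxon log-dose curves were fitted. LD50 (with 95% confidence limits) and LD5 (taken as MTD) were estimated graphically.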

Mus musculus [2] = organism: Mus musculus; assay: Effective dose that produce antitumor activity against L1210 leukemia in mice; type: functional
Summary of the method: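 CD2F1 mice were inoculated ip with 10^5 ascitic L1210 cells in PBS and given a single ip dose on day 3 (advanced disease), following NIH/NCI in vivo screening protocols. ILS was calculated as T/C × 100 − 100 from average survival times. ED50, the dose giving 50% ILS, was read graphically from least-squares dose–effect curves.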

[3] = Therapeutic index represented as LD50/ED50 was determined
[4] = Dose required to kill 50% of healthy, non-tumour-bearing mice (LD50); conditions: mouse, in vivo; summary of the method: as §1

SMILES	MTD (Mus musculus [1])	ED50 (Mus musculus [2])	TI [3]	LD50 [4]
[2H]C([2H])(CCl)N[P@]1(=O)OCCCN1C([2H])([2H])CBr	196 mg/kg	15 mg/kg	17.7 Ratio	265 mg/kg
[2H]C([2H])(CCl)NP1(=O)OCCCN1C([2H])([2H])CBr (stereo not drawn)		23.6 mg/kg		
[2H]C([2H])(CCl)NP1(=O)OCCCN1C([2H])([2H])CCl (stereo not drawn)		67.8 mg/kg		
O=P1(NCCCl)OCCCN1CCBr (stereo not drawn)	236 mg/kg	34.3 mg/kg	9.3 Ratio	320 mg/kg
O=[P@]1(NCCCl)OCCCN1CCBr	230 mg/kg	21.3 mg/kg	13.6 Ratio	289 mg/kg
O=P1(NCCCl)OCCCN1CCCl (stereo not drawn) [IFOSFAMIDE]	518 mg/kg	96.4 mg/kg	7.1 Ratio	687 mg/kg
